Laboratory results reported in ChEMBL document CHEMBL4680106, “Rational Design of Dimeric Lysine N-Alkylamides as Potent and Broad-Spectrum Antibacterial Agents” (J Med Chem, 2018).
Converted amounts (≈) assume the structure as drawn. The source made the active and inactive calls. The rule behind the calls is not given here.

Experiments:
Pseudomonas aeruginosa = assay: Antimicrobial activity against Pseudomonas aeruginosa ATCC 27853 assessed as inhibition of bacterial growth by broth microdilution method; assay type: functional
Escherichia coli [1] = assay: Antimicrobial activity against Escherichia coli ATCC 25922 assessed as inhibition of bacterial growth by broth microdilution method; assay type: functional
[2] = system: Staphylococcus epidermidis; assay: Antimicrobial activity against methicillin-resistant Staphylococcus epidermidis RP62A assessed as inhibition of bacterial growth by broth microdilution method; assay type: functional
Summary of the method: (§1)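 Broth microdilution following a previously reported procedure. MIC was taken as the lowest concentration with no turbidity, meaning complete growth inhibition over the incubation period.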

Enterococcus faecalis = assay: Antimicrobial activity against vancomycin-resistant Enterococcus faecalis assessed as inhibition of bacterial growth by broth microdilution method; assay type: functional; summary of the method: as §1
Staphylococcus aureus [3] = assay: Antimicrobial activity against methicillin-resistant Staphylococcus aureus ATCC 33591 assessed as inhibition of bacterial growth by broth microdilution method; assay type: functional; summary of the method: as §1
Staphylococcus aureus [4] = assay: Bactericidal activity against methicillin-resistant Staphylococcus aureus ATCC 33591 assessed as bacterial killing by measuring reduction in bacterial colony count at 16 to 32 x MIC measured within 10 mins by time-kill kinetics method; conditions: dose 16-32 x MIC; time min <=10
Cell membrane [5] = assay: Induction of cell membrane disruption in Escherichia coli ATCC 25922 at 2 times MIC incubated for 2 hrs by DAPI and PI staining based optical microscopy
Summary of the method: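 Cells grown to ~2 × 10^6 cells, exposed 2 h, pelleted at 3000g for 15 min and PBS-washed. Stained with PI (5 µg/mL) then DAPI (10 µg/mL in water), each 15 min in the dark at 0 °C, then PBS-washed. Untreated controls handled identically. Imaged by 100x oil-immersion light microscopy; three repeats, duplicates each.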

Staphylococcus aureus [6] = assay: Bactericidal activity against methicillin-resistant Staphylococcus aureus ATCC 33591 assessed as bacterial killing at 6.25 to 12.5 ug/ml incubated for 2 hrs by time-kill kinetics method; assay type: functional, organism-based; conditions: dose 6.25-12.5 µg/ml
Summary of the method: (§2)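 MRSA were grown in tryptic soy broth to 10^6 CFU/mL and exposed to compound at multiples of MIC, sampled for up to 2 h. Aliquots were diluted 10^2–10^4-fold and plated on TSB agar, incubated 24 h at 37 °C, and colonies counted. Run three times.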

Escherichia coli [7] = assay: Inhibition of biofilm formation in Escherichia coli ATCC 25922 at 3 ug/ml incubated overnight by crystal violet staining based method; assay type: functional
Summary of the method: (§3)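 Overnight-grown (12 h) bacteria diluted 1:100 into 10% MHII broth and incubated with compound overnight at 37 °C. OD600 recorded, then biomass by crystal violet, expressed as CV OD/growth OD and normalized to untreated control. Triplicate, mean ± STDEV.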

Staphylococcus aureus [8] = assay: Antimicrobial activity against methicillin-resistant Staphylococcus aureus ATCC 33591 grown under presence of test compound at 1/2 MIC assessed as inhibition of bacterial growth measured after 14 passages by broth microdilution method relative to wild type; assay type: functional
Summary of the method: (§4)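 Initial MIC by the standard broth microdilution procedure. Bacteria from the 1/2 MIC wells were made into a suspension of about 10^6 CFU/mL, incubated with compound at 37 °C for 24 h, and the MIC was measured again. This was repeated daily for 14 passages.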

Escherichia coli [9] = assay: Inhibition of biofilm formation in Escherichia coli ATCC 25922 at 1.5 ug/ml incubated overnight by crystal violet staining based method; assay type: functional; summary of the method: as §3
[10] = Induction of hemolysis in human RBC incubated for 1 hr; assay type: cell-based, Erythrocyte; conditions: human red blood cells (erythrocytes)
Summary of the method: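 Human RBCs pelleted at 3000 rpm for 10 min and made 5% v/v in 1x PBS, mixed 1:1 with compound at several concentrations, 37 °C for 1 h. Spun at 3500 rpm for 10 min; diluted supernatant read at 540 nm. Hemolysis % referenced to 2% Triton X-100 (100%) and PBS (0%). Three repeats, duplicates each.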

Cell membrane [11] = assay: Induction of cell membrane disruption in methicillin-resistant Staphylococcus aureus ATCC 33591 at 2 times MIC incubated for 2 hrs by DAPI and PI staining based optical microscopy
Summary of the method: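 Bacteria at about 2 × 10^6 cells were treated at 2 × MIC for 2 h, then centrifuged and washed in PBS. They were stained with PI (5 µg/mL) and then DAPI (10 µg/mL), each for 15 min in the dark at 0 °C. Imaged by oil-immersion light microscopy at 100×. Untreated controls were processed identically. Three runs in duplicate.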

Cell membrane [12] = assay: Induction of cell membrane integrity loss in methicillin-resistant Staphylococcus aureus ATCC 33591 at 5 ug/ml incubated for 2 hrs by TEM analysis; conditions: dose 5.0 µg/ml
Escherichia coli [13] = assay: Antimicrobial activity against Escherichia coli ATCC 25922 grown under presence of test compound at 1/2 MIC assessed as inhibition of bacterial growth measured after 14 passages by broth microdilution method relative to wild type; assay type: functional, organism-based; summary of the method: as §4
Cell membrane [14] = assay: Induction of membrane depolarization in methicillin-resistant Staphylococcus aureus ATCC 33591 assessed as induction of membrane potential loss at 5 ug/ml incubated for 30 mins by DiSC3(5) dye based bacterial membrane depolarization assay; conditions: dose 5.0 µg/ml
Summary of the method: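 Mid-log MRSA were washed and resuspended at 10^8 CFU/mL in a 1:1:1 mix of 5 mM glucose, 5 mM HEPES and 100 mM KCl, with 2 µM DiSC3(5). Fluorescence (ex 622/em 670 nm) was read at room temperature until it reached its minimum after about 20 min. Compound was then added and the fluorescence rise recorded. Untreated negative control. Three runs in duplicate.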

Staphylococcus aureus [15] = assay: Bactericidal activity against methicillin-resistant Staphylococcus aureus ATCC 33591 assessed as bacterial killing by measuring reduction in bacterial colony count at 64 times MIC incubated for 2 hrs by time-kill kinetics method; assay type: functional, organism-based; summary of the method: as §2

With CCCCCCCNC(=O)[C@H](CCCCN)NC(=O)c1ccc(C(=O)N[C@@H](CCCCN)C(=O)NCCCCCCC)cc1 the MIC (Pseudomonas aeruginosa) was “inactive”, the MIC (Escherichia coli [1]) was 6 µg/mL (≈ 9.73 µM) and the MIC [2] was “inactive”. For the same compound, the MIC (Enterococcus faecalis) was “inactive” and the MIC (Staphylococcus aureus [3]) was “inactive”.

With CCCCCCNC(=O)[C@H](CCCCN)NC(=O)c1ccc(C(=O)N[C@@H](CCCCN)C(=O)NCCCCCC)cc1 the MIC (Pseudomonas aeruginosa) was “inactive”, the MIC (Escherichia coli [1]) was “inactive” and the MIC [2] was “inactive”. The MIC (Enterococcus faecalis) was “inactive” and the MIC (Staphylococcus aureus [3]) was “inactive”.

In the case of CCCCCCCCCNC(=O)[C@H](CCCCN)NC(=O)c1ccc(C(=O)N[C@@H](CCCCN)C(=O)NCCCCCCCCC)cc1, the Activity (Staphylococcus aureus [4]) is reported as 3.74 log10CFU/ml, the MIC (Pseudomonas aeruginosa) is reported as 3 µg/mL (≈ 4.46 µM) and the Activity (Cell membrane [5]) is reported as “Active”. The MIC (Escherichia coli [1]) was 0.75 µg/mL (≈ 1.11 µM), the Activity (Staphylococcus aureus [6]) was “inactive” and the inhibition at 3 µg/mL (Escherichia coli [7]) was 70%. The Activity (Staphylococcus aureus [8]) was “Active”, the inhibition at 1.5 µg/mL (Escherichia coli [9]) was 50% and the HC50 at 1 h [10] was 180 µg/mL. The Activity (Cell membrane [11]) was “Active”, the MIC [2] was 1.5 µg/mL (≈ 2.23 µM) and the MIC (Enterococcus faecalis) was 3 µg/mL (≈ 4.46 µM). For the same compound, the MIC (Staphylococcus aureus [3]) was 0.75 µg/mL (≈ 1.11 µM), the Activity (Cell membrane [12]) was “Active” and the Activity (Escherichia coli [13]) was “Active”. For the same compound, the Activity (Cell membrane [14]) was “Active”.

For CCn1cc(C(=O)O)c(=O)c2cc(F)c(N3CCNCC3)cc21 [NORFLOXACIN], the Ratio (Staphylococcus aureus [8]) was >80 and the Activity (Staphylococcus aureus [15]) was “inactive”.

In the case of CCCCCCCCCCNC(=O)[C@H](CCCCN)NC(=O)c1ccc(C(=O)N[C@@H](CCCCN)C(=O)NCCCCCCCCCC)cc1, the MIC (Pseudomonas aeruginosa) is reported as “inactive”, the MIC (Escherichia coli [1]) is reported as 3 µg/mL (≈ 4.28 µM) and the HC50 at 1 h [10] is reported as 250 µg/mL. For the same compound, the MIC [2] was 6 µg/mL (≈ 8.56 µM), the MIC (Enterococcus faecalis) was 3 µg/mL (≈ 4.28 µM) and the MIC (Staphylococcus aureus [3]) was 1.5 µg/mL (≈ 2.14 µM).

For NCCCC[C@H](NC(=O)c1ccc(C(=O)N[C@@H](CCCCN)C(=O)NCc2ccc(-c3ccccc3)cc2)cc1)C(=O)NCc1ccc(-c2ccccc2)cc1, the MIC (Pseudomonas aeruginosa) was 12 µg/mL (≈ 15.9 µM), the MIC (Escherichia coli [1]) was 3 µg/mL (≈ 3.98 µM) and the HC50 at 1 h [10] was > 250 µg/mL. For the same compound, the MIC [2] was 6 µg/mL (≈ 7.97 µM), the MIC (Enterococcus faecalis) was “inactive” and the MIC (Staphylococcus aureus [3]) was 3 µg/mL (≈ 3.98 µM).

With CCCCCCCCCCCCNC(=O)[C@H](CCCCN)NC(=O)c1ccc(C(=O)N[C@@H](CCCCN)C(=O)NCCCCCCCCCCCC)cc1 the MIC (Pseudomonas aeruginosa) was 12 µg/mL (≈ 15.8 µM), the MIC (Escherichia coli [1]) was 3 µg/mL (≈ 3.96 µM) and the HC50 at 1 h [10] was > 250 µg/mL. The MIC [2] was 6 µg/mL (≈ 7.92 µM), the MIC (Enterococcus faecalis) was “inactive” and the MIC (Staphylococcus aureus [3]) was 3 µg/mL (≈ 3.96 µM).

With CCCCCCCCCCCCCNC(=O)[C@H](CCCCN)NC(=O)c1ccc(C(=O)N[C@@H](CCCCN)C(=O)NCCCCCCCCCCCCC)cc1 the MIC (Pseudomonas aeruginosa) was “inactive”, the MIC (Escherichia coli [1]) was “inactive” and the MIC [2] was 6 µg/mL (≈ 7.64 µM). The MIC (Enterococcus faecalis) was “inactive” and the MIC (Staphylococcus aureus [3]) was 6 µg/mL (≈ 7.64 µM).

In the case of CCCCCCCCCCCCCCNC(=O)[C@H](CCCCN)NC(=O)c1ccc(C(=O)N[C@@H](CCCCN)C(=O)NCCCCCCCCCCCCCC)cc1, the MIC (Pseudomonas aeruginosa) is reported as “inactive”, the MIC (Escherichia coli [1]) is reported as “inactive” and the MIC [2] is reported as “inactive”. For the same compound, the MIC (Enterococcus faecalis) was “inactive” and the MIC (Staphylococcus aureus [3]) was “inactive”.

With CCCCCCCCNC(=O)[C@H](CCCCN)NC(=O)c1ccc(C(=O)N[C@@H](CCCCN)C(=O)NCCCCCCCC)cc1 the MIC (Pseudomonas aeruginosa) was 3 µg/mL (≈ 4.65 µM), the MIC (Escherichia coli [1]) was 0.75 µg/mL (≈ 1.16 µM) and the HC50 at 1 h [10] was > 250 µg/mL. For the same compound, the MIC [2] was 3 µg/mL (≈ 4.65 µM), the MIC (Enterococcus faecalis) was “inactive” and the MIC (Staphylococcus aureus [3]) was 1.5 µg/mL (≈ 2.33 µM).
